The format of series [1] is in vivo, human. The settings on record: for relative intensity (EGCG = 1): LC-MS intensity in human plasma after ingestion of catechin-rich tea; for AUC0–6h / T1/2 / Tmax: human plasma, oral catechin-rich beverage (135 mg EGCG), mean ± SD, n = 10. In short, it runs like this: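 Ten healthy fasted men drank 350 mL of a beverage with 615 mg catechins (135 mg EGCG). Plasma was taken at 0.5–6 h, acid/ascorbate/EDTA-stabilised and stored at −80 °C. Samples went through solid-phase extraction with an ethyl gallate internal standard. Analytes were identified and quantified by Orbitrap LC–MS (calibration 1–500 ng/mL). Parameters came from noncompartmental analysis; mean ± SD.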

A further series deals with SULT1A3. The settings on record: inhibition of SULT1A3; cited from earlier work.
Another series relates to COMT. The following applies: inhibition of COMT; cited from earlier work.
Another series relates to SULT1A1. The following applies: inhibition of SULT1A1; cited from earlier work.

On to `O=C(O[C@@H]1Cc2c(O)cc(O)cc2O[C@@H]1c1cc(O)c(O)c(O)c1)c1cc(O)c(O[C@@H]2O[C@H](C(=O)O)[C@@H](O)[C@H](O)[C@H]2O)c(O)c1` [EGCG-4″-glucuronide], for which, in series [1], the “relative intensity (EGCG = 1)” value is 0.39; the “AUC0–6h” value worked out at 198.9 ± 23.8 nmol·h·L^–1; the T1/2 is reported as 1.5 ± 0.64 h; the Tmax (in general, the time from dosing to the highest level) was 1.3 ± 0.26 h.

As for `O=C(O[C@@H]1Cc2c(O)cc(O)cc2O[C@@H]1c1cc(O)c(O)c(O)c1)c1cc(O)c(OS(=O)(=O)O)c(O)c1` [EGCG-4″-sulfate], in series [1], the “relative intensity (EGCG = 1)” value is 0.76, the “AUC0–6h” value worked out at 715.2 ± 127.1 nmol·h·L^–1, the T1/2 stood at 3.9 ± 1.5 h and the Tmax was 2.5 ± 0.60 h.

On to `O=c1c(O)c(-c2ccc(O)c(O)c2)oc2cc(O)cc(O)c12` [quercetin], for which the IC50 (as a rule, the concentration that gives 50% inhibition) in the series on SULT1A3 was 7 µM; in the series on COMT it was 0.9 to 8.5 µM; in the series on SULT1A1, 0.41 to 13 µM.

On to “(E)GCG-dimethyl-sulfate [(E)GCG-diMe-sulfate]”, for which the “relative intensity (EGCG = 1)” value in series [1] stood at 0.54.

The record behind these values is PMC9284555 (Journal of Agricultural and Food Chemistry, 2022).
